Data from PubChem BioAssay AID651740 (Broad Institute, 2012).
About 1,200 (21%) of roughly 5,600 compounds were called active. Roughly 3% stayed inconclusive and do not appear here.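 Rule for the calls: active = mean inhibition above about 95%, with at least 55% of replicates also reaching it (limit read from the data); inconclusive = meets just one of the two conditions; inactive = meets neither condition.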 A selection follows.

Assay: inhibitors of intracellular T. cruzi replication, confirmation, NIH3T3 host cells, beta-gal parasites, cherry-pick, set 2 (AID 651740);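 note: plate controls were neutral control median for no effect and positive control median for full effect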
Conditions: T. cruzi beta-gal in NIH3T3, GalScreen luminescence, 90 h; at 2.09 µM; hits give high values
In short: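 Timing: host attachment 3 h, co-culture ≥90 h, lysis 60 min / Test system: NIH/3T3 host cells with beta-gal T. cruzi Tulahuen C4 / Quantity: 5,000 fibroblasts/well / Dosing: single point, 100 nL compound in DMSO pinned per well / Buffer or medium: 2% FBS DMEM with PSG / Detection: GalScreen luminescence (substrate 1:25 in Buffer B) after cell lysis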

| SMILES | inhibition |
| --- | --- |
| COc1ccc(-c2ccc([C@H]3[C@H](CO)N4CCCCN(C(=O)Cc5ccncc5)C[C@@H]34)cc2)cc1 | 66.4% (inactive) |
| O=C(Cc1cccnc1)N1CCCCN2[C@@H](CO)[C@H](c3ccc(C#CC4CCCC4)cc3)[C@@H]2C1 | 46.3% (inactive) |
| C/C=C/c1ccc([C@H]2[C@H](CO)N3CCCCN(C(=O)Cc4ccncc4)C[C@@H]23)cc1 | 82.3% (inactive) |
| O=C(Cc1ccccn1)N1CCCCN2[C@@H](CO)[C@@H](c3ccc(C#Cc4ccccc4)cc3)[C@@H]2C1 | 56.8% (inactive) |
| COc1ccc(C#Cc2ccc([C@H]3[C@H](CO)N4CCCCN(C(=O)Cc5ccccc5)C[C@@H]34)cc2)cc1 | 111% (active) |
